Measured values pooled from the literature.
Matrix: plasma

SMILES	species	route	dose	notes	endpoint	value
COc1cc(C(=O)c2nc(-c3cccc4[nH]ccc34)c[nH]2)cc(OC)c1OC	male CD-1 mouse	intraperitoneal	15 mg/kg	–	AUC(0-t)	1510 ng·h/mL
N=C(N)NCCC[C@H](NC(=O)[C@H](Cc1ccccc1)NC(=O)[C@H](CCC(N)=O)NC(=O)OCc1ccccc1)C(=O)c1nccs1	female C57BL/6 mouse	intravenous	5 mg/kg	–	AUC(0-t)	1180 ng·h/mL
CN(C)C1(CNC(=O)c2ccc3c(c2)CCN3C(=O)c2ccccc2)CCOCC1	male CD-1 mouse	intraperitoneal	30 mg/kg	–	AUC(0-inf)	246 ng·h/mL
CC[C@H](C)[C@H](NC(=O)[C@H](Cc1ccccc1)NC(=O)[C@H](CCC(=O)O)NC(=O)[C@H](CCCCN)NC(=O)[C@H](C)NC(=O)[C@H](C)NC(=O)[C@H](CCC(N)=O)NC(=O)CNC(=O)[C@H](CCC(=O)O)NC(=O)[C@H](CC(C)C)NC(=O)[C@H](Cc1ccc(O)cc1)NC(=O)[C@H](CO)NC(=O)[C@H](CO)NC(=O)[C@@H](NC(=O)[C@H](CC(=O)O)NC(=O)[C@H](CO)NC(=O)[C@@H](NC(=O)[C@H](Cc1ccccc1)NC(=O)[C@@H](NC(=O)CNC(=O)[C@H](CCC(=O)O)NC(=O)[C@H](C)NC(=O)N(N)Cc1c[nH]cn1)[C@@H](C)O)[C@@H](C)O)C(C)C)C(=O)N[C@@H](C)C(=O)N[C@@H](Cc1c[nH]c2ccccc12)C(=O)N[C@@H](CC(C)C)C(=O)N[C@H](C(=O)N[C@@H](CCCNC(=N)N)C(=O)NCC(=O)N[C@@H](CCCNC(=N)N)C(=O)NCC(=O)O)C(C)C	male CD-1 mouse	intravenous	1 mg/kg	single dose	AUC(0-t)	2390 ng·h/mL
CC(C)=CCC[C@](C)(O[C@@H]1O[C@H](CO)[C@@H](O)[C@H](O)[C@H]1O)[C@H]1CC[C@]2(C)[C@@H]1[C@H](O)C[C@@H]1[C@@]3(C)CC[C@H](O)C(C)(C)[C@@H]3CC[C@]12C	mouse	oral	10 mg/kg	–	AUC(0-t)	655 ng·h/mL
C[C@@H](O)[C@@H]1NC(=O)CNC(=O)[C@H](Cc2c[nH]cn2)NC(=O)[C@H](Cc2c[nH]c3ccccc23)NC(=O)[C@H](CC(N)=O)NC(=O)CNC(=O)C[C@@H](C(=O)N[C@@H](Cc2c[nH]c3ccccc23)C(=O)N[C@@H](Cc2ccccc2)C(=O)N[C@@H](Cc2ccccc2)C(=O)N[C@@H](CC(N)=O)C(=O)N[C@@H](Cc2ccc(O)cc2)C(=O)N[C@@H](Cc2ccc(O)cc2)C(=O)N[C@@H](Cc2c[nH]c3ccccc23)C(=O)O)NC(=O)[C@@H]2CCCN2C(=O)[C@H](CO)NC1=O	mouse	intravenous	3 mg/kg	–	AUC(0-t)	35100 ng·h/mL
CCOC(=O)c1c(NC(=O)CNC(C)C)sc2c1CCCCC2	male mouse	intraperitoneal	100 mg/kg	single dose	AUC(0-t)	19300 ng·h/mL
O=C1CCC(N2Cc3c(ccc4c3OCC43CCN(Cc4ccccc4)CC3)C2=O)C(=O)N1 (stereo not drawn)	male CD-1 mouse	oral	3 mg/kg	–	AUC(0-inf)	1340 ng·h/mL
CC(C)[C@]12O[C@H]1[C@@H]1O[C@]13[C@]1(O[C@H]1C[C@H]1C4=C(CC[C@@]13C)C(=O)OC4)[C@@H]2O	SCID mouse	intravenous	0.6 mg/kg	–	AUC(0-inf)	619 ng·h/mL
